Source: ChEMBL document CHEMBL1149410, “Discovery of a potent phenolic N1-benzylidene-pyridinecarboxamidrazone selective against Gram-positive bacteria” (Bioorg Med Chem Lett, 2006)
Converted amounts (≈) assume the structure as drawn. The source made the active and inactive calls. The rule behind the calls is not given here.

Experiments:
Staphylococcus aureus = assay: Antibacterial activity against 10 clinical isolate methicillin-resistant strains of Staphylococcus aureus; type: functional
Summary of the method: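 Agar dilution MIC on Mueller–Hinton agar. Bacteria were spotted with a multipoint inoculator and plates incubated at 37 °C for 18 h. MIC was taken as the lowest concentration inhibiting growth. The panels covered clinical MRSA isolates, methicillin-sensitive S. aureus, enterococci, Gram-negative bacteria and vancomycin-resistant enterococci.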

[1] = test system: Mycolicibacterium fortuitum; assay: Antibacterial activity against Mycobacterium fortuitum; type: functional, organism-based
Summary of the method: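 The Mycobacterium fortuitum reference strain NCTC 10394 was screened for a zone of inhibition on Columbia agar supplemented with horse blood. Compounds were also screened at a single concentration in Middlebrook 7H9 broth with glycerol and ADC enrichment. The MIC was determined in broth when a zone or single-concentration activity was seen.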

PBMC = assay: Toxicity towards human mononuclear leucocytes at 1 mM; type: cell-based; settings: 1000 µM
Summary of the method: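 Human mononuclear leucocytes were exposed to compound for 1 h, then held in compound-free medium for 18 h. Cell death was scored by trypan blue exclusion and reported as % leucocyte death. The test concentration was 1 mM, or 0.5 mM where solubility limited it.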

SMILES: N/C(=N\N=C\c1cc(I)cc(I)c1O)c1ccncc1
- MIC (Staphylococcus aureus): 10 µg/mL (≈ 20.3 µM)

SMILES: COc1cc([N+](=O)[O-])cc(/C=N/N=C(\N)c2ccncc2)c1O
- Activity [1]: inactive
- MIC (Staphylococcus aureus): inactive

SMILES: COc1ccc(/C=N/N=C(\N)c2ccncc2)c(O)c1
- Activity [1]: inactive
- MIC (Staphylococcus aureus): inactive

SMILES: N/C(=N\N=C\c1cc([N+](=O)[O-])ccc1O)c1ccncc1
- Activity [1]: inactive
- MIC (Staphylococcus aureus): 20 µg/mL (≈ 70.1 µM)

SMILES: N/C(=N\N=C\c1ccccc1O)c1ccncc1
- Activity (PBMC): 11.7%
- MIC (Staphylococcus aureus): inactive

SMILES: CC(C)(C)c1cc(/C=N/N=C(\N)c2ccc3ccccc3n2)c(O)c(C(C)(C)C)c1
- Activity [1]: inactive
- MIC (Staphylococcus aureus): inactive

SMILES: CC(C)(C)c1cc(C=O)c(O)c(C(C)(C)C)c1
- Activity (PBMC): 32.7%

SMILES: COc1c(/C=N/N=C(\N)c2ccncc2)cc(C(C)(C)C)cc1C(C)(C)C
- MIC (Staphylococcus aureus): inactive

SMILES: N/C(=N\N=C\c1cccc(O)c1O)c1ccncc1
- Activity [1]: inactive
- MIC (Staphylococcus aureus): inactive

SMILES: N/C(=N\N=C\c1cc(Br)cc([N+](=O)[O-])c1O)c1ccncc1
- Activity [1]: inactive
- MIC (Staphylococcus aureus): inactive

SMILES: N/C(=N\N=C\c1c(O)cc(O)cc1O)c1ccncc1
- Activity [1]: inactive
- MIC (Staphylococcus aureus): inactive

SMILES: N/C(=N\N=C\c1ccc(O)c(O)c1)c1ccncc1
- Activity [1]: inactive
- MIC (Staphylococcus aureus): inactive

SMILES: Cc1cc(C)c(O)c(/C=N/N=C(\N)c2ccncc2)c1
- MIC (Staphylococcus aureus): inactive
